Published values gathered from unrelated publications.
Cell line: A549
Effect on: cell growth or viability

SMILES | assay | conditions | IC50
Cc1nc(Nc2ccc3c(c2)/C(=C/c2ccccc2Cl)C(=O)N3)c2ccccc2n1 | MTT | – | 5.67 µM
O=C(O)c1ccc2c(c1)nc(Nc1cccc(Cl)c1)c1ccncc12 | resazurin | 48 h | 11.5 µM
C[C@H]1Oc2cc(cnc2N)-c2c(nn(C)c2C#N)CN(C)C(=O)c2ccc(F)cc21 | – | – | > 8.41 µM
Cc1nc(N(C)c2ccc3c(c2)/C(=C/c2ccccc2Cl)C(=O)N3C)c2ccccc2n1 | MTT | – | 7.68 µM
O=C(C=Cc1ccccc1)Nc1cc(-c2ccnc(N3CCOCC3)c2)ccn1 | MTT | 72 h | 0.444 µM
C#Cc1cccc(Nc2ncnc3cc(OCCOC)c(OCCOC)cc23)c1 | MTT | 72 h | 25.6 µM
COc1cc2ncnc(N(C)c3ccc4c(c3)/C(=C/c3cccc(Cl)c3)C(=O)N4C)c2cc1OC | MTT | – | 5.83 µM
Cc1ncc(CN2CCN(Cc3ccccn3)CC2)c2cc(C(=O)c3ccc4c(c3)OCCO4)oc12 | MTT | 72 h | 57.2 µM
C=C(F)C(=O)N1CCN(c2nc(OC[C@@H]3CCCN3C)nc3c2CCN(c2cccc4cccc(Cl)c24)C3)C[C@@H]1CC#N | ATP luminescence | – | 2.17 µM
[NH2][Pt]([NH2])([Cl])[Cl] | MTT | – | 9.5 µM
C=CC(=O)N1CCN(c2nc(=O)n(-c3c(C)ccnc3C(C)C)c3nc(-c4c(O)cccc4F)c(F)cc23)[C@@H](C)C1 | ATP luminescence | – | > 10 µM
COc1cccc2c1C(=O)c1c(O)c3c(c(O)c1C2=O)C[C@@](O)(C(=O)CO)C[C@@H]3O[C@H]1C[C@H](N)[C@H](O)[C@H](C)O1 | MTT | 72 h | 2.7 µM
Cc1ccc2c(-c3cc4c(CN5CCN(Cc6ccccn6)CC5)cnc(C)c4o3)cc(=O)oc2c1 | MTT | 72 h | 43.1 µM
COc1cc2ncnc(Nc3ccc4c(c3)/C(=C/c3cccc(Cl)c3)C(=O)N4C)c2cc1OC | MTT | – | 9.19 µM
